{"data": "Measurements collected from several papers", "effect on": "cell growth or viability", "note": "Each line is one published result; the experiments were not run side by side."}
{"SMILES": "NS(=O)(=O)OC[C@H]1C[C@@H](Nc2ccnc3cc(-c4cccc(SC(F)(F)F)c4)nn23)[C@H](O)[C@@H]1O", "cell line": "HEK-293T", "assay": "ATP luminescence", "conditions": "24 h", "quantity": "EC50", "value": "0.296 µM"}
{"SMILES": "CCN(c1ccc(C)cc1)c1ccc(NC(=O)CN(C)c2ccccc2N2CCCC2=O)cn1", "cell line": "HepG2", "assay": "ATP luminescence", "conditions": "48 h", "quantity": "CC50", "value": "> 40 µM"}
{"SMILES": "O=c1c2c([nH]c3cc(Oc4ccc(OC(F)(F)F)cc4)ccc13)CCCC2", "cell line": "HepG2", "assay": "MTT", "conditions": "48 h", "quantity": "IC50", "value": "> 50 µM"}
{"SMILES": "c1cnc2c(c1)ccc1cccnc12", "cell line": "HEK-293T", "assay": "MTT", "conditions": "12.5 µg/mL, 24 h", "quantity": "viability", "value": "> 80%"}
{"SMILES": "NS(=O)(=O)c1ccc(-c2ccc(Nc3ccncc3)cc2)cc1", "cell line": "HEK-293T", "assay": "MTT", "conditions": "100 µM", "quantity": "viability", "value": "69%"}
{"SMILES": "OCc1ccc(-c2nn(Cc3ccccc3)c3ccccc23)o1", "cell line": "HepG2", "assay": "ATP luminescence", "quantity": "IC50", "value": "7.14 µM"}
{"SMILES": "NS(=O)(=O)c1ccc(-c2ccc(Nc3ccc(Cl)cc3)cc2)cc1", "cell line": "HEK-293T", "assay": "MTT", "conditions": "100 µM", "quantity": "viability", "value": "76%"}
{"SMILES": "Cc1ccc(N(C)c2ccc(NC(=O)CN(C)c3ccccc3N3CCCC3=O)cc2)nc1", "cell line": "HepG2", "assay": "ATP luminescence", "conditions": "48 h", "quantity": "CC50", "value": "> 40 µM"}
